Target: Vascular endothelial growth factor receptor 2 (Homo sapiens) (UniProt P35968)
Assay: Inhibition of KDR at 10 uM
Conditions: not given

Sequence of Vascular endothelial growth factor receptor 2 (Homo sapiens) (P35968 whole entry): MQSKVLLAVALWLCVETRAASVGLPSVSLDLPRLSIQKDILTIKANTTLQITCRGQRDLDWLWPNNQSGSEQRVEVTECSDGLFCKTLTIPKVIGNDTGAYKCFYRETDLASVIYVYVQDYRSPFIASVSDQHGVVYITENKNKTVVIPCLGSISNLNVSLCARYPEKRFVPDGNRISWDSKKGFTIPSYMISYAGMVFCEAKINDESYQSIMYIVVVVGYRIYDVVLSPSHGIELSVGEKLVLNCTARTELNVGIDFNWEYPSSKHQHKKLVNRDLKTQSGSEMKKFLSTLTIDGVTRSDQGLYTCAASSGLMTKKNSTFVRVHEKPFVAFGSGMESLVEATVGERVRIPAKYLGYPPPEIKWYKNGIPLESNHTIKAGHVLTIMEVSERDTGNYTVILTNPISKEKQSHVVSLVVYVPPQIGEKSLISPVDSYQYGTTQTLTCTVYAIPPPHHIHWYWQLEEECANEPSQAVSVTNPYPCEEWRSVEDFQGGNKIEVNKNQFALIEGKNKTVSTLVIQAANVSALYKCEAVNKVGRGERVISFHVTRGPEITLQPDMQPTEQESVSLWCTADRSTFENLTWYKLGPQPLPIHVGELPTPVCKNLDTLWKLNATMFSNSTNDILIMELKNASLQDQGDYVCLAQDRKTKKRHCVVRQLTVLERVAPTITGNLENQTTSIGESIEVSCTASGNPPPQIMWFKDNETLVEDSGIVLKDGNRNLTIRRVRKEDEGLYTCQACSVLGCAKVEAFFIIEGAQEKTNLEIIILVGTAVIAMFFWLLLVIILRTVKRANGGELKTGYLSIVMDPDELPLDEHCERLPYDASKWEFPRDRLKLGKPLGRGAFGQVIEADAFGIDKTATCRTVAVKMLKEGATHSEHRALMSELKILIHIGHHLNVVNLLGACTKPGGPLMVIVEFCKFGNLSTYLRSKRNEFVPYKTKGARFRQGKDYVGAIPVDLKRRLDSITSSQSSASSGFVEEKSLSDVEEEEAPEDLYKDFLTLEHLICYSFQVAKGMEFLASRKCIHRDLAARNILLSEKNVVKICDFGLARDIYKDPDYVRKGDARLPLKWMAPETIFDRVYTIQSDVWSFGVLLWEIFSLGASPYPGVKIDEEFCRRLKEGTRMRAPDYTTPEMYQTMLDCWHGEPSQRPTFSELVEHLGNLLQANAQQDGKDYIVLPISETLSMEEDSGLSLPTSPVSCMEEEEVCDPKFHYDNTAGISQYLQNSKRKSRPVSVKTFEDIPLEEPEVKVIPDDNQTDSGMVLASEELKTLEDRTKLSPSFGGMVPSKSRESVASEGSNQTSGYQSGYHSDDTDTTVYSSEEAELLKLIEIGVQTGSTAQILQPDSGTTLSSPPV

SMILES | inhibition [%]
O=C(Nc1ccc(Oc2ccnc(-c3ncc(C(F)(F)F)[nH]3)c2)cc1)Nc1ccc(Cl)c(C(F)(F)F)c1 | 3.5

Target: Cyclin-dependent kinase 2 (Homo sapiens) (UniProt P24941)
Assay: Inhibition of CDK2 at 10 uM
Conditions: not given

SMILES | inhibition [%]
O=C(Nc1ccc(Oc2ccnc(-c3ncc(C(F)(F)F)[nH]3)c2)cc1)Nc1ccc(Cl)c(C(F)(F)F)c1 | 7.8

Target: RAC-alpha serine/threonine-protein kinase (Homo sapiens) (UniProt P31749)
Assay: Inhibition of AKT1 at 10 uM
Conditions: not given

Sequence of RAC-alpha serine/threonine-protein kinase (Homo sapiens) (P31749 whole entry): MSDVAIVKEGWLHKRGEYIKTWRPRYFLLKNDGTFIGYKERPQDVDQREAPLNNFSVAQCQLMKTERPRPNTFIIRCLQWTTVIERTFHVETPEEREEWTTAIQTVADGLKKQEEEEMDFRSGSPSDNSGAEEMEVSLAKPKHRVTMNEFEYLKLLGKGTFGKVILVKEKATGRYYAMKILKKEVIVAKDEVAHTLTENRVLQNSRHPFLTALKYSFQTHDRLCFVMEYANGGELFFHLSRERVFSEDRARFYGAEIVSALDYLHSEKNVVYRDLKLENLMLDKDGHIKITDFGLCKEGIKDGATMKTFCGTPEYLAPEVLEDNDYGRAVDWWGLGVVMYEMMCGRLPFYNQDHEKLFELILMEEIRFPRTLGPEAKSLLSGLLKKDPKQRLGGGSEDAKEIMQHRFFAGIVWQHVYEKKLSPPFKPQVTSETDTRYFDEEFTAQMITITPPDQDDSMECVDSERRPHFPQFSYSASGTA

SMILES | inhibition [%]
O=C(Nc1ccc(Oc2ccnc(-c3ncc(C(F)(F)F)[nH]3)c2)cc1)Nc1ccc(Cl)c(C(F)(F)F)c1 | 11.7

Target: Macrophage colony-stimulating factor 1 receptor (Homo sapiens) (UniProt P07333)
Assay: Inhibition of FMS at 10 uM
Conditions: not given

SMILES | inhibition [%]
O=C(Nc1ccc(Oc2ccnc(-c3ncc(C(F)(F)F)[nH]3)c2)cc1)Nc1ccc(Cl)c(C(F)(F)F)c1 | 50.8

System: MDA-MB-231
Assay: Antiproliferative activity against human MDA-MB-231 cells after 72 hrs by MTT assay
Format: functional, cell-based
Conditions: MDA-MB-231, 72 h
How it was run: (§1)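 RPMI-1640 with 10% fetal calf serum, 37 °C, 5% CO₂, 95% humidity. Cells seeded at 5.0 × 10³/well and grown 24 h, then exposed 72 h to a range of compound concentrations. MTT (5 mg/ml solution) added for a further 4 h at 37 °C. Formazan crystals dissolved and absorbance read at 570 nm. Each compound tested three times per cell line. IC50 reported as mean ± SD of three independent experiments.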

SMILES | IC50 [µM]
O=C(Nc1ccc(Cl)c(Cl)c1)Nc1ccc(Oc2ccnc(-c3ncc(C(F)(F)F)[nH]3)c2)cc1Cl | 1.77
O=C(Nc1cccc(C(F)(F)F)c1)Nc1ccc(Oc2ccnc(-c3ncc(C(F)(F)F)[nH]3)c2)cc1Cl | 14.2
O=C(Nc1ccc(Oc2ccnc(-c3ncc(C(F)(F)F)[nH]3)c2)cc1)Nc1ccc2c(c1)OCO2 | 63.2
O=C(Nc1ccc(Cl)c(C(F)(F)F)c1)Nc1ccc(Oc2ccnc(-c3ncc(C(F)(F)F)[nH]3)c2)cc1Cl | 3.77
Cc1cc(NC(=O)Nc2ccc(Oc3ccnc(-c4ncc(C(F)(F)F)[nH]4)c3)cc2)no1 | 44.8
O=C(Nc1ccc(Oc2ccnc(-c3ncc(C(F)(F)F)[nH]3)c2)cc1)Nc1ccc(Cl)c(C(F)(F)F)c1 | 1.21
O=C(Nc1ccc(Oc2ccnc(-c3ncc(C(F)(F)F)[nH]3)c2)cc1)Nc1ccc(Br)cc1F | 25.4
O=C(Nc1ccc(F)cc1)Nc1ccc(Oc2ccnc(-c3ncc(C(F)(F)F)[nH]3)c2)cc1 | 38.7
COc1cc(NC(=O)Nc2ccc(Oc3ccnc(-c4ncc(C(F)(F)F)[nH]4)c3)cc2Cl)cc(OC)c1OC | > 100

Target: Serine/threonine-protein kinase PLK1 (Homo sapiens) (UniProt P53350)
Assay: Inhibition of PLK1 at 10 uM
Conditions: not given

SMILES | inhibition [%]
O=C(Nc1ccc(Oc2ccnc(-c3ncc(C(F)(F)F)[nH]3)c2)cc1)Nc1ccc(Cl)c(C(F)(F)F)c1 | 8.7

Target: Focal adhesion kinase 1 (Homo sapiens) (UniProt Q05397)
Assay: Inhibition of PTK2 at 10 uM
Conditions: not given

SMILES | inhibition [%]
O=C(Nc1ccc(Oc2ccnc(-c3ncc(C(F)(F)F)[nH]3)c2)cc1)Nc1ccc(Cl)c(C(F)(F)F)c1 | 4.9

Target: Receptor-type tyrosine-protein kinase FLT3 (Homo sapiens) (UniProt P36888)
Assay: Inhibition of FLT3 at 10 uM
Conditions: not given

SMILES | inhibition [%]
O=C(Nc1ccc(Oc2ccnc(-c3ncc(C(F)(F)F)[nH]3)c2)cc1)Nc1ccc(Cl)c(C(F)(F)F)c1 | 17.7

System: SMMC-7721
Assay: Antiproliferative activity against human SMMC7721 cells after 72 hrs by MTT assay
Format: functional, cell-based
Conditions: SMMC-7721, 72 h
How it was run: as §1

SMILES | IC50 [µM]
O=C(Nc1ccc(Cl)c(Cl)c1)Nc1ccc(Oc2ccnc(-c3ncc(C(F)(F)F)[nH]3)c2)cc1Cl | 2.49
O=C(Nc1cccc(C(F)(F)F)c1)Nc1ccc(Oc2ccnc(-c3ncc(C(F)(F)F)[nH]3)c2)cc1Cl | 9.72
O=C(Nc1ccc(Oc2ccnc(-c3ncc(C(F)(F)F)[nH]3)c2)cc1)Nc1ccc2c(c1)OCO2 | 92.4
O=C(Nc1ccc(Cl)c(C(F)(F)F)c1)Nc1ccc(Oc2ccnc(-c3ncc(C(F)(F)F)[nH]3)c2)cc1Cl | 6.52
Cc1cc(NC(=O)Nc2ccc(Oc3ccnc(-c4ncc(C(F)(F)F)[nH]4)c3)cc2)no1 | 87.7
O=C(Nc1ccc(Oc2ccnc(-c3ncc(C(F)(F)F)[nH]3)c2)cc1)Nc1ccc(Cl)c(C(F)(F)F)c1 | 1.38
O=C(Nc1ccc(Oc2ccnc(-c3ncc(C(F)(F)F)[nH]3)c2)cc1)Nc1ccc(Br)cc1F | 44.6
O=C(Nc1ccc(F)cc1)Nc1ccc(Oc2ccnc(-c3ncc(C(F)(F)F)[nH]3)c2)cc1 | 36.2
COc1cc(NC(=O)Nc2ccc(Oc3ccnc(-c4ncc(C(F)(F)F)[nH]4)c3)cc2Cl)cc(OC)c1OC | > 100

Target: Hepatocyte growth factor receptor (Homo sapiens) (UniProt P08581)
Assay: Inhibition of c-MET at 10 uM
Conditions: not given

Sequence of Hepatocyte growth factor receptor (Homo sapiens) (P08581 whole entry): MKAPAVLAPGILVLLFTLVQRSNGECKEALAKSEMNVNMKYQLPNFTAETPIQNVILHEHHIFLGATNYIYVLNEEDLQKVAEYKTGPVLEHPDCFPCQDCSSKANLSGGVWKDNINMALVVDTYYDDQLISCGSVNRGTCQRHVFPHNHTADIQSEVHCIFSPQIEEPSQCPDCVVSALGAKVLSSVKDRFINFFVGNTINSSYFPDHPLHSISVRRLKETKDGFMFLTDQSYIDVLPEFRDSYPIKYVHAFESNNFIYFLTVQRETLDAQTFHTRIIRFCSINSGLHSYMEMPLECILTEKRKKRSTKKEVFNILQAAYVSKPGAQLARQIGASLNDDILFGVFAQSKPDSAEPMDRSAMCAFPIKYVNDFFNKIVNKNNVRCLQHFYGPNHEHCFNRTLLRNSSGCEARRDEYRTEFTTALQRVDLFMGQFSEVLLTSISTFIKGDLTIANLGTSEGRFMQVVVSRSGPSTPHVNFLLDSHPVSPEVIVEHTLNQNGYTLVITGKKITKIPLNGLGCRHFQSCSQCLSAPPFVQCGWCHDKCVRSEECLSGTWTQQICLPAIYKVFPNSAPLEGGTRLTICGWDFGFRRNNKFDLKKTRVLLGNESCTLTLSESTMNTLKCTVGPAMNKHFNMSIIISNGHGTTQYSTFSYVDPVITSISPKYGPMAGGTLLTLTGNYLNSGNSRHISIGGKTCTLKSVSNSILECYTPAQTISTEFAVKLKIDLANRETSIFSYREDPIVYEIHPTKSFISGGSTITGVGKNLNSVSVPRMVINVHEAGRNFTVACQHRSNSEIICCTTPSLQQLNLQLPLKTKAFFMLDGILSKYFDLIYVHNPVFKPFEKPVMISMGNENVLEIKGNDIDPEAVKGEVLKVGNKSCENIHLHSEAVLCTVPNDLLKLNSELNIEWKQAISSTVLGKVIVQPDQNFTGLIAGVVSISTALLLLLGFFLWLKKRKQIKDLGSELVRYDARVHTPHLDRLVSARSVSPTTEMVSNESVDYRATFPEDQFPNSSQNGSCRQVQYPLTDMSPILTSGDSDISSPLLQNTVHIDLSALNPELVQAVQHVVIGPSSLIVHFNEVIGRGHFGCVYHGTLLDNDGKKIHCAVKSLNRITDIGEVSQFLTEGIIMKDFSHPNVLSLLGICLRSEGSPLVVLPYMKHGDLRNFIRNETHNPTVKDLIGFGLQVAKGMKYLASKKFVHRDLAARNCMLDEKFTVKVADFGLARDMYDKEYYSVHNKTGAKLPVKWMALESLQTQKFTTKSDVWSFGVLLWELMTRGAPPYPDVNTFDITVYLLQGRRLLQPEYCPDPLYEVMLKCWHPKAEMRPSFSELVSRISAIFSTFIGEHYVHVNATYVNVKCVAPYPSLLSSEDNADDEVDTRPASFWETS

SMILES | inhibition [%]
O=C(Nc1ccc(Oc2ccnc(-c3ncc(C(F)(F)F)[nH]3)c2)cc1)Nc1ccc(Cl)c(C(F)(F)F)c1 | 2.2

Target: Mast/stem cell growth factor receptor Kit (Homo sapiens) (UniProt P10721)
Assay: Inhibition of c-KIT at 10 uM
Conditions: not given

Sequence of Mast/stem cell growth factor receptor Kit (Homo sapiens) (P10721 whole entry): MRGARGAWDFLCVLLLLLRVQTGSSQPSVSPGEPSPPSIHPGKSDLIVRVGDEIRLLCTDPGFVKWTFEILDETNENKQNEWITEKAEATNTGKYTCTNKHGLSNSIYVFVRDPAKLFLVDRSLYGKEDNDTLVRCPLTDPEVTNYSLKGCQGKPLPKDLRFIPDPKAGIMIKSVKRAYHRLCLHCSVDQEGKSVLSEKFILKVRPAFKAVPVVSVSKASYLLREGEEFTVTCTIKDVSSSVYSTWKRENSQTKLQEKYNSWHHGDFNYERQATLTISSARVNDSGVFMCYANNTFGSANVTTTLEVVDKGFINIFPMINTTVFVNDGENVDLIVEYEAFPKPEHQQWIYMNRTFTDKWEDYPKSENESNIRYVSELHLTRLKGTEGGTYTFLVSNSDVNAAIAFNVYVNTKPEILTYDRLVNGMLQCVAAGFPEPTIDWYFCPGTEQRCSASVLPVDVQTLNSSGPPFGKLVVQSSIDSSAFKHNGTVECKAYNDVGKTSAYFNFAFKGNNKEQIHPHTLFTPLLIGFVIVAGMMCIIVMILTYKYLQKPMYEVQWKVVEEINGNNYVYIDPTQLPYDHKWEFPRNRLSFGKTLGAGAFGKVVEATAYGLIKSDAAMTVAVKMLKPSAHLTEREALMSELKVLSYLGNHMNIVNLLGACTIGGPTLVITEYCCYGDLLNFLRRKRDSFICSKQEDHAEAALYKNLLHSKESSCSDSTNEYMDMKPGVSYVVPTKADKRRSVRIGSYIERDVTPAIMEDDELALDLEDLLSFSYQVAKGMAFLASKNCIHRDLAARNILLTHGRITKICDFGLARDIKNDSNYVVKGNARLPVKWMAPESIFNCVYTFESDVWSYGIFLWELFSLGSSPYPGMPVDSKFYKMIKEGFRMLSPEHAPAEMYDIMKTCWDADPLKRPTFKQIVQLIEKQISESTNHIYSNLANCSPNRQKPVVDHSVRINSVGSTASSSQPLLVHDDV

SMILES | inhibition [%]
O=C(Nc1ccc(Oc2ccnc(-c3ncc(C(F)(F)F)[nH]3)c2)cc1)Nc1ccc(Cl)c(C(F)(F)F)c1 | 23.9

Target: Angiopoietin-1 receptor (Homo sapiens) (UniProt Q02763)
Assay: Inhibition of TIE2 at 10 uM
Conditions: not given

SMILES | inhibition [%]
O=C(Nc1ccc(Oc2ccnc(-c3ncc(C(F)(F)F)[nH]3)c2)cc1)Nc1ccc(Cl)c(C(F)(F)F)c1 | 27.5

Target: Tyrosine-protein kinase SYK (Homo sapiens) (UniProt P43405)
Assay: Inhibition of SYK at 10 uM
Conditions: not given

SMILES | inhibition [%]
O=C(Nc1ccc(Oc2ccnc(-c3ncc(C(F)(F)F)[nH]3)c2)cc1)Nc1ccc(Cl)c(C(F)(F)F)c1 | 20.4

Target: Tyrosine-protein kinase JAK2 (Homo sapiens) (UniProt O60674)
Assay: Inhibition of JAK2 at 10 uM
Conditions: not given

SMILES | inhibition [%]
O=C(Nc1ccc(Oc2ccnc(-c3ncc(C(F)(F)F)[nH]3)c2)cc1)Nc1ccc(Cl)c(C(F)(F)F)c1 | 0

Target: Inhibitor of nuclear factor kappa-B kinase subunit beta (Homo sapiens) (UniProt O14920)
Assay: Inhibition of IKKbeta at 10 uM
Conditions: not given

SMILES | inhibition [%]
O=C(Nc1ccc(Oc2ccnc(-c3ncc(C(F)(F)F)[nH]3)c2)cc1)Nc1ccc(Cl)c(C(F)(F)F)c1 | 5.6

System: BGC-823
Assay: Antiproliferative activity against human BGC823 cells after 72 hrs by MTT assay
Format: functional, cell-based
Conditions: BGC-823, 72 h
How it was run: as §1

SMILES | IC50 [µM]
O=C(Nc1ccc(Cl)c(Cl)c1)Nc1ccc(Oc2ccnc(-c3ncc(C(F)(F)F)[nH]3)c2)cc1Cl | 12.7
O=C(Nc1cccc(C(F)(F)F)c1)Nc1ccc(Oc2ccnc(-c3ncc(C(F)(F)F)[nH]3)c2)cc1Cl | 23.2
O=C(Nc1ccc(Oc2ccnc(-c3ncc(C(F)(F)F)[nH]3)c2)cc1)Nc1ccc2c(c1)OCO2 | > 100
O=C(Nc1ccc(Cl)c(C(F)(F)F)c1)Nc1ccc(Oc2ccnc(-c3ncc(C(F)(F)F)[nH]3)c2)cc1Cl | 11.1
Cc1cc(NC(=O)Nc2ccc(Oc3ccnc(-c4ncc(C(F)(F)F)[nH]4)c3)cc2)no1 | 97.7
O=C(Nc1ccc(Oc2ccnc(-c3ncc(C(F)(F)F)[nH]3)c2)cc1)Nc1ccc(Cl)c(C(F)(F)F)c1 | 13.2
O=C(Nc1ccc(Oc2ccnc(-c3ncc(C(F)(F)F)[nH]3)c2)cc1)Nc1ccc(Br)cc1F | 66.8
O=C(Nc1ccc(F)cc1)Nc1ccc(Oc2ccnc(-c3ncc(C(F)(F)F)[nH]3)c2)cc1 | 23.7
COc1cc(NC(=O)Nc2ccc(Oc3ccnc(-c4ncc(C(F)(F)F)[nH]4)c3)cc2Cl)cc(OC)c1OC | > 100

Target: T1, RAF proto-oncogene serine/threonine-protein kinase (Homo sapiens, UniProt P04049)
Assay: Inhibition of C-Raf kinase-mediated phosphorylation of Mek using [33P]gammaATP after 20 mins by scintillation counting
Conditions: not given
How it was run: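 The reaction was started with [γ-³³P]ATP (about 500 cpm/pmol) and run 20 min at 30 °C. It was then spotted onto a phosphocellulose mat, washed in 1% phosphoric acid, and counted by scintillation.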

T1 sequence (P04049 whole entry): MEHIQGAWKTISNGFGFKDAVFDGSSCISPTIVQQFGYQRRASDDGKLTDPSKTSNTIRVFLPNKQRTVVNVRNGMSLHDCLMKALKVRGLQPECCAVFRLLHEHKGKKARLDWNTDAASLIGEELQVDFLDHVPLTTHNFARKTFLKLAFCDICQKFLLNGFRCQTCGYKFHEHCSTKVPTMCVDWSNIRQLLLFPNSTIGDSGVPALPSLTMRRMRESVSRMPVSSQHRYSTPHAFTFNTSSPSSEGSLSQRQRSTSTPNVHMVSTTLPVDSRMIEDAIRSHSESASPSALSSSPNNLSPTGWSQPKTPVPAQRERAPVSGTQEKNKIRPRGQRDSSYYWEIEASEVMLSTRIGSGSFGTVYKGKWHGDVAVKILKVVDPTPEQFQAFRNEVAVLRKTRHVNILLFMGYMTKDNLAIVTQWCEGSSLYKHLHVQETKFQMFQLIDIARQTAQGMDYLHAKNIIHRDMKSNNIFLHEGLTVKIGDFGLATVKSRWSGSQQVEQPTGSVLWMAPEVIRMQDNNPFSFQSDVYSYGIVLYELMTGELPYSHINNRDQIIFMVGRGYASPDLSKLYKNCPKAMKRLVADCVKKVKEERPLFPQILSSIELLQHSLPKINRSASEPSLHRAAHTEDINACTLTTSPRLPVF

SMILES | IC50 [µM]
O=C(Nc1ccc(Cl)c(Cl)c1)Nc1ccc(Oc2ccnc(-c3ncc(C(F)(F)F)[nH]3)c2)cc1Cl | 0.0165
O=C(Nc1cccc(C(F)(F)F)c1)Nc1ccc(Oc2ccnc(-c3ncc(C(F)(F)F)[nH]3)c2)cc1Cl | 0.0648
O=C(Nc1ccc(Cl)c(C(F)(F)F)c1)Nc1ccc(Oc2ccnc(-c3ncc(C(F)(F)F)[nH]3)c2)cc1Cl | 0.0221
Cc1cc(NC(=O)Nc2ccc(Oc3ccnc(-c4ncc(C(F)(F)F)[nH]4)c3)cc2)no1 | 0.148
O=C(Nc1ccc(Oc2ccnc(-c3ncc(C(F)(F)F)[nH]3)c2)cc1)Nc1ccc(Cl)c(C(F)(F)F)c1 | 0.0106
O=C(Nc1ccc(Oc2ccnc(-c3ncc(C(F)(F)F)[nH]3)c2)cc1)Nc1ccc(Br)cc1F | 0.0815
O=C(Nc1ccc(F)cc1)Nc1ccc(Oc2ccnc(-c3ncc(C(F)(F)F)[nH]3)c2)cc1 | 0.0949

System: not listed separately
Assay: Inhibition of Abl at 10 uM
Conditions: not given

SMILES | inhibition [%]
O=C(Nc1ccc(Oc2ccnc(-c3ncc(C(F)(F)F)[nH]3)c2)cc1)Nc1ccc(Cl)c(C(F)(F)F)c1 | 44.3

Target: Fibroblast growth factor receptor 1 (Homo sapiens) (UniProt P11362)
Assay: Inhibition of FGFR1 at 10 uM
Conditions: not given

SMILES | inhibition [%]
O=C(Nc1ccc(Oc2ccnc(-c3ncc(C(F)(F)F)[nH]3)c2)cc1)Nc1ccc(Cl)c(C(F)(F)F)c1 | 20.2

System: not listed separately
Assay: Inhibition of PKA at 10 uM
Conditions: not given

SMILES | inhibition [%]
O=C(Nc1ccc(Oc2ccnc(-c3ncc(C(F)(F)F)[nH]3)c2)cc1)Nc1ccc(Cl)c(C(F)(F)F)c1 | 1.3

Target: T1, RAF proto-oncogene serine/threonine-protein kinase
Assay: Inhibition of c-Raf at 10 uM
Conditions: not given

SMILES | inhibition [%]
O=C(Nc1ccc(Oc2ccnc(-c3ncc(C(F)(F)F)[nH]3)c2)cc1)Nc1ccc(Cl)c(C(F)(F)F)c1 | 95.3

Target: Tyrosine-protein kinase Fyn (Homo sapiens) (UniProt P06241)
Assay: Inhibition of FYN at 10 uM
Conditions: not given

SMILES | inhibition [%]
O=C(Nc1ccc(Oc2ccnc(-c3ncc(C(F)(F)F)[nH]3)c2)cc1)Nc1ccc(Cl)c(C(F)(F)F)c1 | 0.4

Target: Platelet-derived growth factor receptor alpha (Homo sapiens) (UniProt P16234)
Assay: Inhibition of PDGFRalpha at 10 uM
Conditions: not given

SMILES | inhibition [%]
O=C(Nc1ccc(Oc2ccnc(-c3ncc(C(F)(F)F)[nH]3)c2)cc1)Nc1ccc(Cl)c(C(F)(F)F)c1 | 0

Target: Vascular endothelial growth factor receptor 2 (Homo sapiens) (UniProt P35968)
Assay: Inhibition of VEGFR2 at 10 uM
Conditions: not given

SMILES | inhibition [%]
O=C(Nc1ccc(Oc2ccnc(-c3ncc(C(F)(F)F)[nH]3)c2)cc1)Nc1ccc(Cl)c(C(F)(F)F)c1 | 36.8

From ChEMBL document CHEMBL2046400, “Design, synthesis and antitumor activities of novel bis-aryl ureas derivatives as Raf kinase inhibitors” (Bioorg Med Chem, 2012)
